Source: PubChem
Only a selection was taken, and hits are over-represented in it overall.
HUVEC prolif 384: inhibitors of human endothelial cell proliferation | HUVEC proliferation, CellTiter-Glo luminescence, 72 h; active compounds read low | viability, % at 10 µM (by protocol) | 86,000 tested, 1.1% active | AID 648;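 active means viability at or below 30%; inactive means viability above 30%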
HCT116 bCat-KO: beta-catenin-lacking colon tumor cell growth suppression; HCT116 beta-catenin knockout viability, CellTiter-Glo, 60 h; active compounds read low; viability, % at 10 µM; 140,000 tested, 1.5% active;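 active means viability at or under a set limit, the compound median less 4 SD, cut at about 6% in these data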
H69AR growth 86K: growth inhibitors of human H69AR lung tumor cells. 85,000 tested, 6% active. viability, % at 10 µM. AID 598. H69AR lung tumor viability, ATP luminescence, 72 h; active compounds read low;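 active means viability at or below 40%; inactive means viability above 40%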;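 further: multidrug resistant small cell line overexpressing MRP-1 efflux transporter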
Lung fibro prol: blocks proliferation of human lung fibroblasts | LL 47 human lung fibroblast viability, ATP luminescence; active compounds read low | viability, % at 10 µM | 85,000 tested, 1.1% active;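 active means viability at or below 50% in the single dose screen; inactive means viability above 50%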;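 further: compound exposure lasted 72 h before the ATP readout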
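material = human LL 47 lung fibroblast cells | dosing = compounds added from tenfold dosing solution, 0.1% DMSO final | timing = overnight cell rest, 72 h compound treatment at 37 °C | measured by = CellTiter-Glo luminescence measuring cellular ATP | evaluation = % viability versus median cells-only luminescence | control set = cell-only wells, no compound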
HCT116 PTEN-null: growth suppressors of cells with PTEN tumor suppressor deletion; HCT116 PTEN-null viability, CellTiter-Glo, 60 h; active compounds read low; 140,000 tested, 1.2% active; viability, % at 10 µM;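 active means viability at or below a set limit, 4 SD under the median of all tested compounds, cut at about 3.7% in these data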;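 further: PTEN knockout HCT116 line with beta catenin targeted HCT116 as companion control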
A number is an active result; - = inactive; . = not tested or not shown.

SMILES | HUVEC prolif 384 | HCT116 bCat-KO | H69AR growth 86K | Lung fibro prol | HCT116 PTEN-null
COc1ccccc1/C=C/C1(C(=O)NC2CCCC2)CC(=O)N1c1ccc(C)cc1 (stereo unspecified) | - | - | 2.1 | 47.6 | -
CS(=O)(=O)c1nc(-c2cccs2)cc(C(F)(F)F)n1 | - | 3.3 | 1.5 | 14 | 1.3
Cc1c(Cl)cccc1N/C(SCC(=O)N1CCCCCC1)=C(/C#N)c1nc2ccccc2s1 | . | 1.7 | . | . | 1.6
COc1ccc(C(c2nnnn2C(C)(C)C)N2CCN(c3nc4ccccc4s3)CC2)cc1 (stereo unspecified) | - | - | - | - | -
COc1ccc(-c2nn(-c3ccccc3)cc2C(=O)O)cc1OC | - | - | - | - | -
Cc1c(/C=C/C(=O)c2ccc(Cl)s2)cnn1C | - | - | - | - | -
CCOC(=O)C1=C(O)/C(=C\c2ccc(CNC(=O)C(=O)Nc3ccc(C)c(C)c3)o2)N=C1C | - | - | - | - | -
O=C(c1ccco1)N1CCN(c2ncnc3c2[nH]c2ccccc23)CC1 | - | - | - | - | -
O=C(C[n+]1cc2ccccc2c2ccccc21)c1ccccc1 | . | - | . | . | -
CCN=c1scc(-c2ccco2)n1/N=C/c1ccc(O)cc1 | - | - | 40 | - | -
Cc1ccc(S(=O)(=O)N(C)C)cc1NC(=O)CSc1ncc(C(F)(F)F)cc1Cl | . | 1.3 | . | . | -
COc1ccccc1-c1cc(-c2ccccc2)nc(SC(C(N)=O)c2ccccc2)c1C#N (stereo unspecified) | . | - | . | . | 3.5
COc1cc([C@@H]2c3cc4c(cc3[C@H](O)[C@H]3COC(=O)[C@H]23)OCO4)cc(OC)c1OC | - | - | 36 | - | -
Cc1ccn(C(=O)c2cc3c(C)nn(-c4ccccc4)c3s2)n1 | - | - | - | - | -
O=C(CSCC(=O)N1CCCc2ccccc21)Nc1nc(-c2ccccc2)cs1 | . | - | . | . | -
Cc1ccc(NCC(=O)Nc2cccc(S(=O)(=O)N(C)C)c2)c(Cl)c1 | . | - | . | . | -
COc1ccc2cc3cc(C(=O)Nc4ccccc4N4CCN(C)CC4)oc3nc2c1 | 3.6 | 2.1 | 29 | 28 | 1.5
Cc1ccc(Nc2ncnc3c2oc2ccccc23)cc1 | - | - | - | - | -
Oc1ccc(Br)cc1-c1nc2cnccn2c1NC1CCCC1 | - | 1.3 | - | - | 1.9
O=S(=O)(c1ccc(Oc2ncnc3scc(-c4ccccc4)c23)cc1)N1CCOCC1 | - | - | 37 | - | -
CCOC(=O)c1nc(-c2ccc(OC)c(OC)c2)cnc1C#N | . | - | . | . | -
O=C(N=Nc1c(O)n(Cc2ccccc2)c2ccccc12)c1ccc(O)cc1 | . | - | . | . | -
CC1=CC(C)(C)N(S(=O)(=O)c2ccc(C)cc2)c2cc(C)ccc21 | - | - | 35 | - | -
NC(=O)C1CCN(CC(=O)Nc2cccc(C(=O)Nc3cccc(C(F)(F)F)c3)c2)CC1 | . | - | . | . | -
Cc1c(C(=O)OCC2CCCO2)[nH]c2c1C(=O)CC(c1ccco1)C2 (stereo unspecified) | - | - | 28 | - | -
SMILES | HUVEC prolif 384 | HCT116 bCat-KO | H69AR growth 86K | Lung fibro prol | HCT116 PTEN-null
CCOc1ccc(NC(=O)c2cc3c(C)nc4ccccc4c3o2)cc1 | - | - | 30 | - | -
Cc1c(C(=O)N2CCOCC2)[nH]c2c1C(=O)CC(c1ccccc1Cl)C2 (stereo unspecified) | - | - | 22 | - | -
COc1ccc(-n2nnnc2-c2cccc(OC)c2)cc1 | - | - | 25.7 | - | -
C=CCN(C(=O)c1ccccc1)c1ccc(OC)cc1 | - | - | 24 | - | -
CC(=O)Nc1ccc(S(=O)(=O)N(C)CC(=O)OCC(=O)Nc2cccnc2Cl)cc1 | . | - | . | . | -
O=C1SC(SC(=Nc2ccccc2)Nc2ccccc2)C(=O)N1c1ccccc1 (stereo unspecified) | . | - | . | . | -
COc1ccc(-c2n[nH]c(C)c2-c2ccc(Cl)cc2)c(O)c1OC | - | - | 35.1 | - | -
CCOC(=O)C1=C(CSc2nc(C)cc(C)c2C#N)OC(N)=C(C#N)C1c1ccccc1 (stereo unspecified) | - | - | - | - | -
Cc1nnc(NC(=O)c2ccc(S(=O)(=O)N3CCCCCC3)cc2)o1 | - | - | - | - | -
CCc1ccccc1NC(=O)COc1cccc2ccc(C)nc12 | . | - | . | . | -
CCOC(=O)c1ccc(C(=O)OCC)c(NC(=S)Nc2ccc([N+](=O)[O-])cc2OC)c1 | . | - | . | . | -
CCOC(=O)NC1(Nc2ccc(C)cc2)Oc2ccccc2O1 | . | - | . | . | -
Cc1cc(Cl)c(S(=O)(=O)N2CCN(c3ccc(F)cc3)CC2)cc1OCC(=O)NC1CCCCC1 | - | - | 36 | - | -
COC(=O)Cc1c[nH]c2cccc(OCC(O)CN(Cc3ccc([N+](=O)[O-])cc3)C(C)(C)C)c12 (stereo unspecified) | - | - | 40 | - | -
Cc1c(-c2ccccc2)oc2c(C(=O)N3CCN(c4ccccc4F)CC3)cccc2c1=O | . | - | . | . | -
CCN(CC)S(=O)(=O)c1ccc(N2C(=O)CC2(/C=C/c2ccccc2)C(=O)NC2CCCC2)cc1 (stereo unspecified) | . | - | . | . | -
Cc1nc(N)sc1-c1csc(Nc2ccccn2)n1 | - | - | - | - | -
COc1ccc(OC)c(C2CC(c3c(-c4ccccc4)c4cc(Cl)ccc4[nH]c3=O)=NN2S(C)(=O)=O)c1 (stereo unspecified) | . | 0.6 | . | . | 0.5
CCC(=O)Oc1ccc(/C(CC)=C(\CC)c2ccc(OC(=O)CC)cc2)cc1 | - | - | 10.4 | - | -
CS/C(=N\S(=O)(=O)c1cccs1)Nc1ccc(Br)cc1F | . | - | . | . | -
COC(=O)c1ccc2c(=O)[nH]c(CN3c4ccccc4CC3C)nc2c1 (stereo unspecified) | - | - | - | - | -
N=c1n(CC(=O)c2ccc([N+](=O)[O-])cc2)c2ccccc2n1Cc1ccc(Cl)cc1 | . | 1.3 | . | . | 1.6
N#Cc1cnn(-c2ncnc3sc4c(c23)CCCC4)c1N | . | - | . | . | -
Cc1ccc2nc(N(CCN(C)C)C(=O)/C=C/c3cccs3)sc2c1 | . | - | . | . | -
COc1ccc(Br)cc1C(=O)Nc1ccc(NC(=O)c2ccco2)cc1 | - | - | - | - | -
SMILES | HUVEC prolif 384 | HCT116 bCat-KO | H69AR growth 86K | Lung fibro prol | HCT116 PTEN-null
CC(C)(C)c1nc[nH]c(=O)c1Br | . | - | . | . | -
c1ccc(-c2nc(N3CCCCCC3)nc(-n3ccnc3)n2)cc1 | - | - | 0.9 | - | -
O=c1c2ccccc2nc(SCc2nnc(-c3ccccc3)o2)n1-c1ccccc1 | - | . | - | - | .
COc1ccc(CCNC(=O)COC(=O)c2ccco2)cc1OC | - | - | - | - | -
Cc1oc(C)c2c(=O)ccc3c(c12)OC(N)=C(C#N)C3c1ccccc1 (stereo unspecified) | - | - | - | - | -
C=CCOc1ccccc1/C=N/NC(=O)c1ccc(Cl)cc1Cl | . | - | . | . | -
CC1=CC(C)(C)Nc2ccc(OC(=O)C(C)N3C(=O)c4ccccc4C3=O)cc21 (stereo unspecified) | . | 2.0 | . | . | 1.3
CC1=CC(C)(C)Nc2ccc(OC(=O)CN3C(=O)c4ccccc4C3=O)cc21 | . | 1.4 | . | . | 1.5
O=c1cc(/C=C/c2cccs2)[nH]c2ccccc12 | - | - | 25 | - | -
COc1ccc(NC(=O)CCCc2c[nH]c3ccccc23)cc1OC | . | - | . | . | -
Cc1cc(C)c(S(=O)(=O)n2c([N+](=O)[O-])cnc2C)c(C)c1 | . | - | . | . | -
COC(=O)c1c(NC(=O)COC(=O)[C@@H](NS(=O)(=O)c2ccc(C)cc2)C(C)C)sc2c1CCC2 | . | - | . | . | -
